# The M2OR odorant receptor database
# Tests used:
# Conditions in all cases: stereoisomer not certain
# OR5H8 (Homo sapiens) = OR5H8 (Homo sapiens) (UniProt P0DN80)
# Procedure, shortened: (§1)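 Each entry records the cell line, G-protein, co-transfected protein and tags used. Methods varied with the source, often transient luciferase assays in mammalian cell lines. A receptor–molecule pair is called responsive (active) if the original authors judged its signal statistically different from baseline and non-responsive (inactive) otherwise.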
# OR5K1 F62L = test system: OR5K1 F62L
# Sequence of OR5K1 F62L (as listed by the source, stated change not applied): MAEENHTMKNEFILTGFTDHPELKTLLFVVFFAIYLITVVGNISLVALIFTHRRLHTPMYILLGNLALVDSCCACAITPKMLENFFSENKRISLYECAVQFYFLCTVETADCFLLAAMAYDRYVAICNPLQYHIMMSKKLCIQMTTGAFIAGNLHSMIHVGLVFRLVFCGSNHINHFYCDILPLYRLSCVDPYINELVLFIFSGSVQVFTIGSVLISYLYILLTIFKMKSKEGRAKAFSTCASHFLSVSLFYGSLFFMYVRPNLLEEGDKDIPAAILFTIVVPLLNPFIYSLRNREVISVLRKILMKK
# Procedure, shortened: as §1
# OR5K1 (Homo sapiens) = target: T1, OR5K1 (Homo sapiens) (UniProt Q8NHB7)
# T1 sequence (whole entry): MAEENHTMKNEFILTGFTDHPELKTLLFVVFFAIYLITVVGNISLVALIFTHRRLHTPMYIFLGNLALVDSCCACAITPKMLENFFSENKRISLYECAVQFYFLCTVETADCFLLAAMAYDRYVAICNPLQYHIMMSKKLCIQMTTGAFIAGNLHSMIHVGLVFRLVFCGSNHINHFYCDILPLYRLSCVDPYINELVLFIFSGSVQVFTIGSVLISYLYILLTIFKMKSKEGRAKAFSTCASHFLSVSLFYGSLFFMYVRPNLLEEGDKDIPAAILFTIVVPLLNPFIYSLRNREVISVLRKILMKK
# Procedure, shortened: as §1
# OR5M3 (Homo sapiens) = target: T2, OR5M3 (Homo sapiens) (UniProt Q8NGP4)
# T2 sequence (whole entry): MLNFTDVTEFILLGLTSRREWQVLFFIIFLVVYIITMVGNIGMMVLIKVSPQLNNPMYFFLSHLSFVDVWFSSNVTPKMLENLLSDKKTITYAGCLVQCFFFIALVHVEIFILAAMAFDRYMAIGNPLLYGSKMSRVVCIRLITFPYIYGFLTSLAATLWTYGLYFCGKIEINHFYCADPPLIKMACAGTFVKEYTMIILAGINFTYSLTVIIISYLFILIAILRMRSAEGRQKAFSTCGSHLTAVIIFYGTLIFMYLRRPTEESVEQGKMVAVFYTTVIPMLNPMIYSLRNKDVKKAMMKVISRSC
# Procedure, shortened: as §1
# OR5K2 (Homo sapiens) = target: T3, OR5K2 (Homo sapiens) (UniProt Q8NHB8)
# T3 sequence (whole entry): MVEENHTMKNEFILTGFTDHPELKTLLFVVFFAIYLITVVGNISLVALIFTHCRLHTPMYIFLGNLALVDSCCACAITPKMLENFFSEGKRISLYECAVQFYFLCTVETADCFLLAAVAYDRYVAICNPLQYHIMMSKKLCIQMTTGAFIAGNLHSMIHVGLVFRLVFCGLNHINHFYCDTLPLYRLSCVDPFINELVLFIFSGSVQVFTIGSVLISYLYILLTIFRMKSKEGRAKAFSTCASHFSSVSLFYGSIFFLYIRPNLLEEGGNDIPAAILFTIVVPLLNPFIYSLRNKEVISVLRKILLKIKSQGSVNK
# Procedure, shortened: as §1
# OR5K3 (Homo sapiens) = target: T4, OR5K3 (Homo sapiens) (UniProt A6NET4)
# T4 sequence (whole entry): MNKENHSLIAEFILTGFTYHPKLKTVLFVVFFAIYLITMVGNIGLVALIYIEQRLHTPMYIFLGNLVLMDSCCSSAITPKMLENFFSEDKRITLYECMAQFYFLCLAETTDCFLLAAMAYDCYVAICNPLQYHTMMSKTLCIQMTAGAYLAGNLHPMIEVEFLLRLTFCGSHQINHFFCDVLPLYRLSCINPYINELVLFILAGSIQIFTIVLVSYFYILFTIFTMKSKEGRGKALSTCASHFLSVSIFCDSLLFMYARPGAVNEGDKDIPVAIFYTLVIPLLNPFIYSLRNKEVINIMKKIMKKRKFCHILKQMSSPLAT
# Procedure, shortened: as §1
# OR5K4 (Homo sapiens) = target: T5, OR5K4 (Homo sapiens) (UniProt A6NMS3)
# T5 sequence (whole entry): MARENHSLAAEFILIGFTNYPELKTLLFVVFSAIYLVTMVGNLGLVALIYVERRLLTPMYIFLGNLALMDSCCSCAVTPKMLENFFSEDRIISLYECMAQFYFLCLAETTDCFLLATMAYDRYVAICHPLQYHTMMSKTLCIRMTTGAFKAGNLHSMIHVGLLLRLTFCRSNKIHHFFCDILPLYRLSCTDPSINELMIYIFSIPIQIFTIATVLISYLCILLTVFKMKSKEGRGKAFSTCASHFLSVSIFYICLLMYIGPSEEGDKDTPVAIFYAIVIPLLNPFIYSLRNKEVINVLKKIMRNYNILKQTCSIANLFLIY
# Procedure, shortened: as §1
# Sequence of OR5H8 (Homo sapiens) (P0DN80 whole entry): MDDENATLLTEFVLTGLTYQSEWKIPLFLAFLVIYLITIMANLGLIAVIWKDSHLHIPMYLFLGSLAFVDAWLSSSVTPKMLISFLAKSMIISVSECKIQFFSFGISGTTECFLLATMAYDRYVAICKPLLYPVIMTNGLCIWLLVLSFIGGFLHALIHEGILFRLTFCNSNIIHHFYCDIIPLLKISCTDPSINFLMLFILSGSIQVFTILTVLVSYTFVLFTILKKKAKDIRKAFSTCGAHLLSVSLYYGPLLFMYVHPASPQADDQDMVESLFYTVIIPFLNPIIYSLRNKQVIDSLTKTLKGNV
compound,measurement,setting,value
CC1CCCCCCCCCCCCC(=O)C1 (stereo not drawn),odorant receptor agonist call,OR5H8 (Homo sapiens),inactive
CC(=O)c1c(C)c([N+](=O)[O-])c(C(C)(C)C)c([N+](=O)[O-])c1C,odorant receptor agonist call,OR5H8 (Homo sapiens),inactive
Cc1cnc(C)c(C)n1,odorant receptor agonist call,OR5K1 F62L,active
CCCC(=O)OC,odorant receptor agonist call,OR5K1 (Homo sapiens),inactive
same,odorant receptor agonist call,OR5M3 (Homo sapiens),inactive
CCCCC(=O)O,odorant receptor agonist call,OR5K1 (Homo sapiens),inactive
same,odorant receptor agonist call,OR5M3 (Homo sapiens),inactive
C=C1CCC2CC1C2(C)C (stereo not drawn),odorant receptor agonist call,OR5K1 (Homo sapiens),inactive
same,odorant receptor agonist call,OR5M3 (Homo sapiens),inactive
CSCCC=O,odorant receptor agonist call,OR5K1 (Homo sapiens),inactive
same,odorant receptor agonist call,OR5M3 (Homo sapiens),inactive
CCCCC=CC=O,odorant receptor agonist call,OR5K1 (Homo sapiens),inactive
same,odorant receptor agonist call,OR5M3 (Homo sapiens),inactive
CC(C)=CCCC(C)=CCO,odorant receptor agonist call,OR5K1 (Homo sapiens),inactive
same,odorant receptor agonist call,OR5M3 (Homo sapiens),inactive
Cc1ccc(O)cc1,odorant receptor agonist call,OR5K1 (Homo sapiens),inactive
same,odorant receptor agonist call,OR5M3 (Homo sapiens),inactive
CCc1ncc(C)nc1CC,odorant receptor agonist call,OR5K1 (Homo sapiens),active
same,odorant receptor agonist call,OR5K2 (Homo sapiens),inactive
same,odorant receptor agonist call,OR5K3 (Homo sapiens),inactive
same,odorant receptor agonist call,OR5K4 (Homo sapiens),inactive
same,odorant receptor agonist call,OR5M3 (Homo sapiens),inactive
CC(=O)O,odorant receptor agonist call,OR5K1 (Homo sapiens),inactive
same,odorant receptor agonist call,OR5M3 (Homo sapiens),inactive
CSSc1ccoc1C,odorant receptor agonist call,OR5K1 (Homo sapiens),inactive
same,odorant receptor agonist call,OR5M3 (Homo sapiens),inactive
CCOC(=O)CC(C)C,odorant receptor agonist call,OR5K1 (Homo sapiens),inactive
same,odorant receptor agonist call,OR5M3 (Homo sapiens),inactive
COCCC(C)(C)S,odorant receptor agonist call,OR5K1 (Homo sapiens),inactive
same,odorant receptor agonist call,OR5M3 (Homo sapiens),inactive
CCC(C)C=O (stereo not drawn),odorant receptor agonist call,OR5K1 (Homo sapiens),inactive
same,odorant receptor agonist call,OR5M3 (Homo sapiens),inactive
CCCC(=O)OCC,odorant receptor agonist call,OR5K1 (Homo sapiens),inactive
same,odorant receptor agonist call,OR5M3 (Homo sapiens),inactive
CCCSSSC,odorant receptor agonist call,OR5K1 (Homo sapiens),inactive
same,odorant receptor agonist call,OR5M3 (Homo sapiens),inactive
CC(=O)OCCC(C)C,odorant receptor agonist call,OR5K1 (Homo sapiens),inactive
same,odorant receptor agonist call,OR5M3 (Homo sapiens),inactive
CCOC(=O)c1ccccc1,odorant receptor agonist call,OR5K1 (Homo sapiens),inactive
same,odorant receptor agonist call,OR5M3 (Homo sapiens),inactive
SCCc1ccccc1,odorant receptor agonist call,OR5K1 (Homo sapiens),inactive
same,odorant receptor agonist call,OR5M3 (Homo sapiens),inactive
CCC(=O)O,odorant receptor agonist call,OR5K1 (Homo sapiens),inactive
same,odorant receptor agonist call,OR5M3 (Homo sapiens),inactive
CC(=O)C=CC1=C(C)CCCC1(C)C,odorant receptor agonist call,OR5K1 (Homo sapiens),inactive
same,odorant receptor agonist call,OR5M3 (Homo sapiens),inactive
CCC=CCC=O,odorant receptor agonist call,OR5K1 (Homo sapiens),inactive
same,odorant receptor agonist call,OR5M3 (Homo sapiens),inactive
CCCCCC(C)O (stereo not drawn),odorant receptor agonist call,OR5K1 (Homo sapiens),inactive
same,odorant receptor agonist call,OR5M3 (Homo sapiens),inactive
CCC(C)CO (stereo not drawn),odorant receptor agonist call,OR5K1 (Homo sapiens),inactive
same,odorant receptor agonist call,OR5M3 (Homo sapiens),inactive
COc1cccc(OC)c1O,odorant receptor agonist call,OR5K1 (Homo sapiens),inactive
same,odorant receptor agonist call,OR5M3 (Homo sapiens),inactive
CC(=O)c1ccc(C)cc1,odorant receptor agonist call,OR5K1 (Homo sapiens),inactive
same,odorant receptor agonist call,OR5M3 (Homo sapiens),inactive
CCCCCCC1CCC(=O)O1 (stereo not drawn),odorant receptor agonist call,OR5K1 (Homo sapiens),inactive
same,odorant receptor agonist call,OR5M3 (Homo sapiens),inactive
CCOC(=O)CCC(C)C,odorant receptor agonist call,OR5K1 (Homo sapiens),inactive
same,odorant receptor agonist call,OR5M3 (Homo sapiens),inactive
CCCC1CCCC(=O)O1 (stereo not drawn),odorant receptor agonist call,OR5K1 (Homo sapiens),inactive
same,odorant receptor agonist call,OR5M3 (Homo sapiens),inactive
CCCCCCCCC=CC=O,odorant receptor agonist call,OR5K1 (Homo sapiens),inactive
same,odorant receptor agonist call,OR5M3 (Homo sapiens),inactive
CSCCCO,odorant receptor agonist call,OR5K1 (Homo sapiens),inactive
same,odorant receptor agonist call,OR5M3 (Homo sapiens),inactive
CCCCCCOC(C)=O,odorant receptor agonist call,OR5K1 (Homo sapiens),inactive
same,odorant receptor agonist call,OR5M3 (Homo sapiens),inactive
CCOC(=O)C(C)CC (stereo not drawn),odorant receptor agonist call,OR5K1 (Homo sapiens),inactive
same,odorant receptor agonist call,OR5M3 (Homo sapiens),inactive
CCC(C)CCC(=O)[O-] (stereo not drawn),odorant receptor agonist call,OR5K1 (Homo sapiens),inactive
same,odorant receptor agonist call,OR5M3 (Homo sapiens),inactive
CCO,odorant receptor agonist call,OR5K1 (Homo sapiens),inactive
same,odorant receptor agonist call,OR5M3 (Homo sapiens),inactive
C=CCSC,odorant receptor agonist call,OR5K1 (Homo sapiens),inactive
same,odorant receptor agonist call,OR5M3 (Homo sapiens),inactive
CCOC(C)=O,odorant receptor agonist call,OR5K1 (Homo sapiens),inactive
same,odorant receptor agonist call,OR5M3 (Homo sapiens),inactive
CCOC(=O)CCSC,odorant receptor agonist call,OR5K1 (Homo sapiens),inactive
same,odorant receptor agonist call,OR5M3 (Homo sapiens),inactive
CCCCCCCCCC(=O)OCC,odorant receptor agonist call,OR5K1 (Homo sapiens),inactive
same,odorant receptor agonist call,OR5M3 (Homo sapiens),inactive
CC(C)CC=O,odorant receptor agonist call,OR5K1 (Homo sapiens),inactive
same,odorant receptor agonist call,OR5M3 (Homo sapiens),inactive
C=CC(=C)CCC=C(C)C,odorant receptor agonist call,OR5K1 (Homo sapiens),inactive
same,odorant receptor agonist call,OR5M3 (Homo sapiens),inactive
CCCCCC=CC=CC=O,odorant receptor agonist call,OR5K1 (Homo sapiens),inactive
same,odorant receptor agonist call,OR5M3 (Homo sapiens),inactive
CCCCC=CC=CC=O,odorant receptor agonist call,OR5K1 (Homo sapiens),inactive
same,odorant receptor agonist call,OR5M3 (Homo sapiens),inactive
CCCCCC=CCCC=O,odorant receptor agonist call,OR5K1 (Homo sapiens),inactive
same,odorant receptor agonist call,OR5M3 (Homo sapiens),inactive
CCOC(=O)C(C)C,odorant receptor agonist call,OR5K1 (Homo sapiens),inactive
same,odorant receptor agonist call,OR5M3 (Homo sapiens),inactive
CCCCCCO,odorant receptor agonist call,OR5K1 (Homo sapiens),inactive
same,odorant receptor agonist call,OR5M3 (Homo sapiens),inactive
CC1=CCC2CC1C2(C)C (stereo not drawn),odorant receptor agonist call,OR5K1 (Homo sapiens),inactive
same,odorant receptor agonist call,OR5M3 (Homo sapiens),inactive
CCC=CCCC=O,odorant receptor agonist call,OR5K1 (Homo sapiens),inactive
same,odorant receptor agonist call,OR5M3 (Homo sapiens),inactive
CCCSSSCCC,odorant receptor agonist call,OR5K1 (Homo sapiens),inactive
same,odorant receptor agonist call,OR5M3 (Homo sapiens),inactive
CCCCC(CC)CCC(=O)O (stereo not drawn),odorant receptor agonist call,OR5K1 (Homo sapiens),inactive
same,odorant receptor agonist call,OR5M3 (Homo sapiens),inactive
CCCCCCC=CC=O,odorant receptor agonist call,OR5K1 (Homo sapiens),inactive
same,odorant receptor agonist call,OR5M3 (Homo sapiens),inactive
CSSSC,odorant receptor agonist call,OR5K1 (Homo sapiens),inactive
same,odorant receptor agonist call,OR5M3 (Homo sapiens),inactive
CCCC(=O)C(C)CC (stereo not drawn),odorant receptor agonist call,OR5K1 (Homo sapiens),inactive
same,odorant receptor agonist call,OR5M3 (Homo sapiens),inactive
CC(C)=CC1CC(C)CCO1 (stereo not drawn),odorant receptor agonist call,OR5K1 (Homo sapiens),inactive
same,odorant receptor agonist call,OR5M3 (Homo sapiens),inactive
CC=CC(=O)C1=C(C)CCCC1(C)C,odorant receptor agonist call,OR5K1 (Homo sapiens),inactive
same,odorant receptor agonist call,OR5M3 (Homo sapiens),inactive
CCOC(=O)C1CCCCC1,odorant receptor agonist call,OR5K1 (Homo sapiens),inactive
same,odorant receptor agonist call,OR5M3 (Homo sapiens),inactive
CCC=CCCC=CC=O,odorant receptor agonist call,OR5K1 (Homo sapiens),inactive
same,odorant receptor agonist call,OR5M3 (Homo sapiens),inactive
